Legend:
[1] = rats and ferrets, intratracheal administration at doses compatible with those used in humans; cited from earlier work
[2] = Study 2 Part 2: adverse events after multiple BID doses via MDDPI; assay type: in vivo, human; conditions: N=9
How it was run: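 Study 2 Part 2 used three parallel escalating cohorts of healthy men and women. Subjects inhaled test compound at 1,200, 2,000 or 2,400 µg twice daily, or placebo, for 14 days via a reservoir multi-dose dry-powder inhaler, confined from day −2 to day 15. AEs were recorded with investigator-assessed relation to study medication, as number (%) of the safety population.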

[3] = Study 1 Part 2: adverse events after multiple OD doses via SDDPI; assay type: in vivo, human
How it was run: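 In Study 1 Part 2, healthy men were randomized to five parallel, dose-escalating cohorts. Each received test compound (100–1,600 µg) or matching placebo once daily for 7 days via a capsule-based single-dose dry-powder inhaler. AEs and investigator-assessed relation to study medication were recorded. Results are number (%) of subjects in the safety population (randomized, at least one dose).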

[4] = Safety assessments in both studies; assay type: in vivo, human
How it was run: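 Healthy non- or ex-smoking volunteers aged 18–55 (Study 1 men only; Study 2 men and women), randomized, double-blind, placebo-controlled, single centre. AEs were recorded with the investigator-judged relation to study drug. Haematology and blood chemistry were taken at baseline and end of dosing. Blood pressure, ECG and 24 h Holter were taken at regular intervals, and FEV1 was checked for post-dose bronchospasm.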

[5] = following both single and multiple doses

CS(=O)(=O)Nc1ccc(C(=O)O[C@@H](Cc2c(Cl)c[n+]([O-])cc2Cl)c2ccc(OC(F)F)c(OCC3CC3)c2)cc1OCC1CC1 [CHF6001]
emesis or nausea [1]: no evidence of emesis or nausea
AE considered related to study medication ([2]; 1,200 µg BID 14 days): 4 (44.4) Number (%) of subjects
AE leading to death ([2]; 1,200 µg BID 14 days): 0 Number (%) of subjects
AE leading to withdrawal ([2]; 1,200 µg BID 14 days): 0 Number (%) of subjects
At least one AE ([2]; 1,200 µg BID 14 days): 6 (66.7) Number (%) of subjects
At least one SAE ([2]; 1,200 µg BID 14 days): 0 Number (%) of subjects
Back pain (AE) ([2]; 1,200 µg BID 14 days): 0 Number (%) of subjects
Diarrhea (AE considered related to study medication) ([2]; 1,200 µg BID 14 days): 1 (11.1) Number (%) of subjects
Flatulence (AE considered related to study medication) ([2]; 1,200 µg BID 14 days): 1 (11.1) Number (%) of subjects
Headache (AE considered related to study medication) ([2]; 1,200 µg BID 14 days): 3 (33.3) Number (%) of subjects
Headache (AE) ([2]; 1,200 µg BID 14 days): 3 (33.3) Number (%) of subjects
Nausea (AE considered related to study medication) ([2]; 1,200 µg BID 14 days): 0 Number (%) of subjects
Parosmia (AE considered related to study medication) ([2]; 1,200 µg BID 14 days): 0 Number (%) of subjects
Severe AE ([2]; 1,200 µg BID 14 days): 0 Number (%) of subjects
AE leading to death ([2]; 2,000 µg BID 14 days): 0 Number (%) of subjects
AE leading to withdrawal ([2]; 2,000 µg BID 14 days): 0 Number (%) of subjects
At least one AE ([2]; 2,000 µg BID 14 days): 5 (55.6) Number (%) of subjects
At least one SAE ([2]; 2,000 µg BID 14 days): 0 Number (%) of subjects
Back pain (AE) ([2]; 2,000 µg BID 14 days): 3 (33.3) Number (%) of subjects
Diarrhea (AE considered related to study medication) ([2]; 2,000 µg BID 14 days): 0 Number (%) of subjects
Flatulence (AE considered related to study medication) ([2]; 2,000 µg BID 14 days): 0 Number (%) of subjects
Headache (AE considered related to study medication) ([2]; 2,000 µg BID 14 days): 2 (22.2) Number (%) of subjects
Headache (AE) ([2]; 2,000 µg BID 14 days): 2 (22.2) Number (%) of subjects
Nausea (AE considered related to study medication) ([2]; 2,000 µg BID 14 days): 0 Number (%) of subjects
Parosmia (AE considered related to study medication) ([2]; 2,000 µg BID 14 days): 0 Number (%) of subjects
Severe AE ([2]; 2,000 µg BID 14 days): 1 (11.1) Number (%) of subjects
AE considered related to study medication ([2]; 2,400 µg BID 14 days): 1 (11.1) Number (%) of subjects
AE leading to death ([2]; 2,400 µg BID 14 days): 0 Number (%) of subjects
AE leading to withdrawal ([2]; 2,400 µg BID 14 days): 1 (11.1) Number (%) of subjects
At least one AE ([2]; 2,400 µg BID 14 days): 7 (77.8) Number (%) of subjects
At least one SAE ([2]; 2,400 µg BID 14 days): 0 Number (%) of subjects
Back pain (AE) ([2]; 2,400 µg BID 14 days): 5 (55.6) Number (%) of subjects
Diarrhea (AE considered related to study medication) ([2]; 2,400 µg BID 14 days): 0 Number (%) of subjects
Flatulence (AE considered related to study medication) ([2]; 2,400 µg BID 14 days): 0 Number (%) of subjects
Headache (AE considered related to study medication) ([2]; 2,400 µg BID 14 days): 1 (11.1) Number (%) of subjects
Headache (AE) ([2]; 2,400 µg BID 14 days): 2 (22.2) Number (%) of subjects
Nausea (AE considered related to study medication) ([2]; 2,400 µg BID 14 days): 0 Number (%) of subjects
Parosmia (AE considered related to study medication) ([2]; 2,400 µg BID 14 days): 0 Number (%) of subjects
Severe AE ([2]; 2,400 µg BID 14 days): 0 Number (%) of subjects
AE considered related to study medication ([3]; 100 µg OD 7 days, N=8): 0 Number (%) of subjects
AE leading to death ([3]; 100 µg OD 7 days, N=8): 0 Number (%) of subjects
AE leading to withdrawal ([3]; 100 µg OD 7 days, N=8): 0 Number (%) of subjects
At least one AE ([3]; 100 µg OD 7 days, N=8): 3 (37.5) Number (%) of subjects
At least one SAE ([3]; 100 µg OD 7 days, N=8): 0 Number (%) of subjects
Back pain (AE) ([3]; 100 µg OD 7 days, N=8): 0 Number (%) of subjects
Diarrhea (AE considered related to study medication) ([3]; 100 µg OD 7 days, N=8): 0 Number (%) of subjects
Flatulence (AE considered related to study medication) ([3]; 100 µg OD 7 days, N=8): 0 Number (%) of subjects
Headache (AE considered related to study medication) ([3]; 100 µg OD 7 days, N=8): 0 Number (%) of subjects
Headache (AE) ([3]; 100 µg OD 7 days, N=8): 0 Number (%) of subjects
Nausea (AE considered related to study medication) ([3]; 100 µg OD 7 days, N=8): 0 Number (%) of subjects
Parosmia (AE considered related to study medication) ([3]; 100 µg OD 7 days, N=8): 0 Number (%) of subjects
Severe AE ([3]; 100 µg OD 7 days, N=8): 0 Number (%) of subjects
AE considered related to study medication ([3]; 300 µg OD 7 days, N=8): 0 Number (%) of subjects
AE leading to death ([3]; 300 µg OD 7 days, N=8): 0 Number (%) of subjects
AE leading to withdrawal ([3]; 300 µg OD 7 days, N=8): 0 Number (%) of subjects
At least one AE ([3]; 300 µg OD 7 days, N=8): 2 (25.0) Number (%) of subjects
At least one SAE ([3]; 300 µg OD 7 days, N=8): 0 Number (%) of subjects
Back pain (AE) ([3]; 300 µg OD 7 days, N=8): 0 Number (%) of subjects
Diarrhea (AE considered related to study medication) ([3]; 300 µg OD 7 days, N=8): 0 Number (%) of subjects
Flatulence (AE considered related to study medication) ([3]; 300 µg OD 7 days, N=8): 0 Number (%) of subjects
Headache (AE considered related to study medication) ([3]; 300 µg OD 7 days, N=8): 0 Number (%) of subjects
Headache (AE) ([3]; 300 µg OD 7 days, N=8): 0 Number (%) of subjects
Nausea (AE considered related to study medication) ([3]; 300 µg OD 7 days, N=8): 0 Number (%) of subjects
Parosmia (AE considered related to study medication) ([3]; 300 µg OD 7 days, N=8): 0 Number (%) of subjects
Severe AE ([3]; 300 µg OD 7 days, N=8): 0 Number (%) of subjects
AE considered related to study medication ([3]; 600 µg OD 7 days, N=9): 0 Number (%) of subjects
AE leading to death ([3]; 600 µg OD 7 days, N=9): 0 Number (%) of subjects
AE leading to withdrawal ([3]; 600 µg OD 7 days, N=9): 0 Number (%) of subjects
At least one AE ([3]; 600 µg OD 7 days, N=9): 5 (55.6) Number (%) of subjects
At least one SAE ([3]; 600 µg OD 7 days, N=9): 0 Number (%) of subjects
Back pain (AE) ([3]; 600 µg OD 7 days, N=9): 0 Number (%) of subjects
Diarrhea (AE considered related to study medication) ([3]; 600 µg OD 7 days, N=9): 0 Number (%) of subjects
Flatulence (AE considered related to study medication) ([3]; 600 µg OD 7 days, N=9): 0 Number (%) of subjects
Headache (AE considered related to study medication) ([3]; 600 µg OD 7 days, N=9): 0 Number (%) of subjects
Headache (AE) ([3]; 600 µg OD 7 days, N=9): 2 (22.2) Number (%) of subjects
Nausea (AE considered related to study medication) ([3]; 600 µg OD 7 days, N=9): 0 Number (%) of subjects
Parosmia (AE considered related to study medication) ([3]; 600 µg OD 7 days, N=9): 0 Number (%) of subjects
Severe AE ([3]; 600 µg OD 7 days, N=9): 0 Number (%) of subjects
AE considered related to study medication ([3]; 1,200 µg OD 7 days, N=9): 0 Number (%) of subjects
AE leading to death ([3]; 1,200 µg OD 7 days, N=9): 0 Number (%) of subjects
AE leading to withdrawal ([3]; 1,200 µg OD 7 days, N=9): 0 Number (%) of subjects
At least one AE ([3]; 1,200 µg OD 7 days, N=9): 2 (22.2) Number (%) of subjects
At least one SAE ([3]; 1,200 µg OD 7 days, N=9): 0 Number (%) of subjects
Back pain (AE) ([3]; 1,200 µg OD 7 days, N=9): 0 Number (%) of subjects
Diarrhea (AE considered related to study medication) ([3]; 1,200 µg OD 7 days, N=9): 0 Number (%) of subjects
Flatulence (AE considered related to study medication) ([3]; 1,200 µg OD 7 days, N=9): 0 Number (%) of subjects
Headache (AE considered related to study medication) ([3]; 1,200 µg OD 7 days, N=9): 0 Number (%) of subjects
Headache (AE) ([3]; 1,200 µg OD 7 days, N=9): 0 Number (%) of subjects
Nausea (AE considered related to study medication) ([3]; 1,200 µg OD 7 days, N=9): 0 Number (%) of subjects
Parosmia (AE considered related to study medication) ([3]; 1,200 µg OD 7 days, N=9): 0 Number (%) of subjects
Severe AE ([3]; 1,200 µg OD 7 days, N=9): 0 Number (%) of subjects
AE considered related to study medication ([3]; 1,600 µg OD 7 days, N=7): 0 Number (%) of subjects
AE leading to death ([3]; 1,600 µg OD 7 days, N=7): 0 Number (%) of subjects
AE leading to withdrawal ([3]; 1,600 µg OD 7 days, N=7): 0 Number (%) of subjects
At least one AE ([3]; 1,600 µg OD 7 days, N=7): 3 (42.9) Number (%) of subjects
At least one SAE ([3]; 1,600 µg OD 7 days, N=7): 0 Number (%) of subjects
Back pain (AE) ([3]; 1,600 µg OD 7 days, N=7): 0 Number (%) of subjects
Diarrhea (AE considered related to study medication) ([3]; 1,600 µg OD 7 days, N=7): 0 Number (%) of subjects
Flatulence (AE considered related to study medication) ([3]; 1,600 µg OD 7 days, N=7): 0 Number (%) of subjects
Headache (AE considered related to study medication) ([3]; 1,600 µg OD 7 days, N=7): 0 Number (%) of subjects
Headache (AE) ([3]; 1,600 µg OD 7 days, N=7): 0 Number (%) of subjects
Nausea (AE considered related to study medication) ([3]; 1,600 µg OD 7 days, N=7): 0 Number (%) of subjects
Parosmia (AE considered related to study medication) ([3]; 1,600 µg OD 7 days, N=7): 0 Number (%) of subjects
Severe AE ([3]; 1,600 µg OD 7 days, N=7): 0 Number (%) of subjects
mean laboratory values ([4]; both studies): within normal ranges
post-dose decreases in FEV1 (bronchospasm) ([4]; both studies, single and multiple doses): no clinically significant post-dose decreases
mean ECG values [4, 5]: within the normal range
mean systolic and diastolic blood pressure [4, 5]: within the normal range
nausea events ([4]; following single doses in both studies): no nausea events
relationship between dose and occurrence of AEs or serious adverse events ([4]; single or multiple dosing): no relationship

Source: article PMC6203112 (International Journal of Chronic Obstructive Pulmonary …, 2018)
